ChEMBL document CHEMBL4052823, “Extra Sugar on Vancomycin: New Analogues for Combating Multidrug-Resistant Staphylococcus aureus and Vancomycin-Resistant Enterococci” (J Med Chem, 2018)
≈ marks a conversion by molar mass, not a printed value. Calls of active or inactive are those of the source. The rule behind the calls is not given here.

Columns and labels:
Enterococcus faecium [1] = assay: Antibacterial activity against glycopeptide-resistant Enterococcus faecium Efm-HS-0847 vanM after 24 hrs by broth microdilution method; format: functional; conditions: Efm-HS-0847, 24 h
How it was run: (§1)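 Broth microdilution in cation-adjusted Mueller-Hinton II broth. DMSO stocks were diluted in broth and twofold serially from 128 to 0.0625 μg/mL or lower. Each well was inoculated with ~10^5 CFU of exponential-phase bacteria and incubated at 37 °C for 24 h. MIC was the lowest concentration giving complete growth inhibition, read per CLSI. Growth controls contained broth plus DMSO.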

Staphylococcus aureus [2] = assay: Antibacterial activity against healthcare-associated methicillin-resistant/vancomycin-intermediate Staphylococcus aureus Mu50 after 24 hrs by broth microdilution method; format: functional; conditions: Mu50, 24 h; how it was run: as §1
Blood = assay: Drug uptake in CD1 mouse blood at 5 mg/kg, iv; format: ADME, organism-based; conditions: in vivo
How it was run: (§2)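 Fasted male CD-1 mice (18−22 g), 5 mg/kg single dose into the tail vein, 6 per group. Blood sampled at 0.25, 0.75, 2, 4, 8 and 24 h and analysed by UPLC-MS/MS. T1/2, AUClast, AUCINF_obs, CL_obs, MRTINF_obs and VSS_obs were calculated for each animal from its time−concentration curve.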

[3] = MRT (infinity) in CD1 mouse at 5 mg/kg, iv; format: ADME, organism-based; conditions: in vivo; how it was run: as §2
Staphylococcus aureus [4] = assay: Antibacterial activity against vancomycin/methicillin-susceptible Staphylococcus aureus Newman […] after 24 hrs by broth microdilution method; format: functional
How it was run: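 Broth microdilution in cation-adjusted Mueller-Hinton II broth. […] Each well received ~10^5 CFU of exponential-phase bacteria and was incubated at 37 °C for 24 h. MIC was taken as the lowest concentration giving complete growth inhibition, interpreted per CLSI.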

Enterococcus faecium [5] = assay: Antibacterial activity against glycopeptide-resistant Enterococcus faecium Efm-HS-06188 vanA after 24 hrs by broth microdilution method; format: functional; conditions: Efm-HS-06188, 24 h; how it was run: as §1
Enterococcus faecium [6] = assay: Antibacterial activity against glycopeptide-resistant Enterococcus faecium Efm-HS-0649 vanA after 24 hrs by broth microdilution method; format: functional; conditions: Efm-HS-0649, 24 h; how it was run: as §1
[7] = AUC (infinity) in CD1 mouse at 5 mg/kg, iv; format: ADME, organism-based; design: dose 5 mg/kg, route intravenous, time infinity; conditions: in vivo; how it was run: as §2
[8] = AUClast in CD1 mouse at 5 mg/kg, iv; format: ADME, organism-based; design: dose 5 mg/kg, route intravenous, time 0 - last; conditions: in vivo; how it was run: as §2
Enterococcus faecium [9] = assay: Antibacterial activity against glycopeptide-resistant Enterococcus faecium Efm-HS-08257 vanM after 24 hrs by broth microdilution method; format: functional; conditions: Efm-HS-08257, 24 h; how it was run: as §1
[10] = Volume of distribution at steady state in CD1 mouse at 5 mg/kg, iv; format: ADME, organism-based; conditions: in vivo, read-out: Vdss
How it was run: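 Fasted male CD-1 mice (18−22 g), 5 mg/kg single dose into the tail vein, 6 per group. T1/2, AUClast, AUCINF_obs, CL_obs, MRTINF_obs and VSS_obs were calculated for each animal from its time−concentration curve.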

[11] = Half life in CD1 mouse at 5 mg/kg, iv; format: ADME, organism-based; conditions: in vivo; how it was run: as §2
Staphylococcus aureus [12] = assay: Antibacterial activity against methicillin-resistant Staphylococcus aureus USA300 LAC infected in BALB/c mouse assessed as increase in mouse survival rate at 7 mg/kg, ip administered as single dose after 10 days relative to control; format: functional, organism-based
How it was run: (§3)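 Female BALB/c mice, 6−8 weeks old, were anesthetized with pentobarbital and infected retro-orbitally with ~2.35 × 10^8 CFU of exponential-phase USA300 LAC, 15 per group. A single 7 mg/kg ip dose was given 1 h after infection. Deaths were recorded daily to build survival curves.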

Staphylococcus aureus [13] = assay: Potency index, ratio of telavancin MIC90 to test compound MIC90 for vancomycin/methicillin-susceptible Staphylococcus aureus Newman […]; format: functional
[14] = Clearance in CD1 mouse at 5 mg/kg, iv; format: ADME, organism-based; conditions: in vivo; how it was run: as §2
Enterococcus faecium [15] = assay: Antibacterial activity against glycopeptide-resistant Enterococcus faecium Efm-HS-vb01 vanB after 24 hrs by broth microdilution method; format: functional; conditions: Efm-HS-vb01, 24 h; how it was run: as §1
Enterococcus faecium [16] = assay: Potency index, ratio of telavancin MIC90 to test compound MIC90 for glycopeptide-resistant Enterococcus faecium Efm-HS-vb01 vanB; format: functional
Enterococcus faecium [17] = assay: Potency index, ratio of oritavancin MIC90 to test compound MIC90 for glycopeptide-resistant Enterococcus faecium Efm-HS-vb01 vanB; format: functional
Staphylococcus aureus [18] = assay: Antibacterial activity against healthcare-associated methicillin-resistant/vancomycin-intermediate Staphylococcus aureus Mu50 infected in BALB/c mouse assessed as decrease in liver CFU levels at 7 mg/kg, ip administered twice in 24 hrs interval measured after 5 days; format: functional, organism-based
How it was run: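 Female BALB/c mice, 6−8 weeks old, were anesthetized with pentobarbital and infected retro-orbitally with ~3.8 × 10^8 CFU of exponential-phase Mu50, 12 per group. Treatment started 1 h post-infection: 7 mg/kg ip in sterile water, two doses 24 h apart. At day 5 mice were euthanized and liver homogenates plated on TSA for CFU counts. Groups were compared by two-tailed Mann−Whitney test.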

Staphylococcus aureus [19] = assay: Antibacterial activity against methicillin-resistant Staphylococcus aureus USA300 LAC infected in BALB/c mouse assessed as mouse survival rate at 7 mg/kg, ip administered as single dose measured after 10 days relative to control; format: functional; conditions: for survival at 7 mg/kg: 240 h; how it was run: as §3
L02 = assay: Cytotoxicity against human HL7702 cells assessed as decrease in cell viability at 10 to 100 uM after 72 hrs by CCK8 assay; format: cell-based; conditions: l02, 72 h
How it was run: (§4)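 HK-2 and HL-7702 cells were seeded at ~5000 cells/well, incubated overnight, then exposed to compound at final 10, 50 and 100 μM for 72 h. CCK-8 was added for 1.5 h at 37 °C and OD450 read. Viability was OD treated / OD untreated × 100, with triplicates.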

HK-2 = assay: Cytotoxicity against human HK2 cells assessed as decrease in cell viability at 10 to 100 uM after 72 hrs by CCK8 assay; format: cell-based; conditions: hk-2, 72 h; how it was run: as §4

SMILES | MIC (Enterococcus faecium [1]) [µg/mL] | MIC90 (Staphylococcus aureus [2]) [µg/mL] | Drug uptake (Blood) [µg/mL] | MRT inf [3] [h] | MIC90 (Staphylococcus aureus [4]) [µg/mL] | MIC (Enterococcus faecium [5]) [µg/mL] | MIC (Enterococcus faecium [6]) [µg/mL] | AUC(0-inf) [7] [ng·h/mL] | AUC(0-t) [8] [ng·h/mL] | MIC (Enterococcus faecium [9]) [µg/mL] | Vd [10] [L/kg] | half-life [11] [h] | Activity (Staphylococcus aureus [12]) | Ratio (Staphylococcus aureus [13]) | clearance [14] [mL/min/kg] | MIC (Enterococcus faecium [15]) [µg/mL] | Activity (Staphylococcus aureus [18]) | Activity (L02) | Activity (HK-2) | also measured
CN[C@H](CC(C)C)C(=O)N[C@H]1C(=O)N[C@@H](CC(N)=O)C(=O)N[C@H]2C(=O)N[C@H]3C(=O)N[C@H](C(=O)N[C@H](C(=O)O)c4cc(O)c(CNCCCNC(=O)[C@H](O)[C@@H](O)[C@H](O)[C@H](O)CO)c(O)c4-c4cc3ccc4O)[C@H](O)c3ccc(c(Cl)c3)Oc3cc2cc(c3O[C@@H]2O[C@H](CO)[C@@H](O)[C@H](O)[C@H]2O[C@H]2C[C@](C)(NCc3ccc(-c4ccc(C(F)(F)F)cc4)cc3)[C@H](O)[C@H](C)O2)Oc2ccc(cc2Cl)[C@H]1O | 8 (≈ 4.11 µM) | 0.25 (≈ 0.128 µM) | > 1 | 4.79 | 0.06 (≈ 0.0308 µM) | 1 (≈ 0.513 µM) | 2 (≈ 1.03 µM) | 13400 | 10700 | 4 (≈ 2.05 µM) | 1.83 | 3.72 | Active | 8 - 16 | 6.4 | 0.5 (≈ 0.257 µM) | – | – | – | –
CN[C@H](CC(C)C)C(=O)N[C@H]1C(=O)N[C@@H](CC(N)=O)C(=O)N[C@H]2C(=O)N[C@H]3C(=O)N[C@H](C(=O)N[C@H](C(=O)O)c4cc(O)c(CNCCO)c(O)c4-c4cc3ccc4O)[C@H](O)c3ccc(c(Cl)c3)Oc3cc2cc(c3O[C@@H]2O[C@H](CO)[C@@H](O)[C@H](O)[C@H]2O[C@H]2C[C@](C)(NCc3ccc(-c4ccc(C(F)(F)F)cc4)cc3)[C@H](O)[C@H](C)O2)Oc2ccc(cc2Cl)[C@H]1O | 4 (≈ 2.28 µM) | 0.12 (≈ 0.0683 µM) | – | – | 0.015 (≈ 0.00854 µM) | 1 (≈ 0.569 µM) | 1 (≈ 0.569 µM) | – | – | 2 (≈ 1.14 µM) | – | – | Active | – | – | ≤ 0.06 | – | – | – | –
CN[C@H](CC(C)C)C(=O)N[C@H]1C(=O)N[C@@H](CC(N)=O)C(=O)N[C@H]2C(=O)N[C@H]3C(=O)N[C@H](C(=O)N[C@H](C(=O)O)c4cc(O)c(CN[C@H]5C(O)O[C@H](CO)[C@H](O)[C@@H]5O)c(O)c4-c4cc3ccc4O)[C@H](O)c3ccc(c(Cl)c3)Oc3cc2cc(c3O[C@@H]2O[C@H](CO)[C@@H](O)[C@H](O)[C@H]2O[C@H]2C[C@](C)(NCc3ccc(-c4ccc(C(F)(F)F)cc4)cc3)[C@H](O)[C@H](C)O2)Oc2ccc(cc2Cl)[C@H]1O (stereo partly drawn) | 4 (≈ 2.13 µM) | 0.12 (≈ 0.064 µM) | > 1 | 4.41 | 0.015 (≈ 0.008 µM) | 1 (≈ 0.533 µM) | 1 (≈ 0.533 µM) | 24300 | 20100 | 2 (≈ 1.07 µM) | 0.9 | 3.45 | Active | 8 - 16 | 3.45 | ≤ 0.06 | – | – | – | Ratio (Enterococcus faecium [16]): 16; Ratio (Enterococcus faecium [17]): 4
CN[C@H](CC(C)C)C(=O)N[C@H]1C(=O)N[C@@H](CC(N)=O)C(=O)N[C@H]2C(=O)N[C@H]3C(=O)N[C@H](C(=O)N[C@H](C(=O)O)c4cc(O)c(CN[C@H]5C(O)O[C@H](CO)[C@H](O)[C@@H]5O)c(O)c4-c4cc3ccc4O)[C@H](O)c3ccc(c(Cl)c3)Oc3cc2cc(c3O[C@@H]2O[C@H](CO)[C@@H](O)[C@H](O)[C@H]2O[C@H]2C[C@](C)(NCc3ccc(-c4ccc(Cl)cc4)cc3)[C@H](O)[C@H](C)O2)Oc2ccc(cc2Cl)[C@H]1O (stereo partly drawn) | 8 (≈ 4.35 µM) | 0.12 (≈ 0.0652 µM) | > 1 | 4.18 | 0.03 (≈ 0.0163 µM) | 2 (≈ 1.09 µM) | 2 (≈ 1.09 µM) | 12200 | 12100 | 4 (≈ 2.17 µM) | 1.75 | 3.81 | – | 8 - 16 | 7 | 0.25 (≈ 0.136 µM) | Active | – | – | survival at 7 mg/kg (Staphylococcus aureus [19]): 93.3%
CN[C@H](CC(C)C)C(=O)N[C@H]1C(=O)N[C@@H](CC(N)=O)C(=O)N[C@H]2C(=O)N[C@H]3C(=O)N[C@H](C(=O)N[C@H](C(=O)O)c4cc(O)cc(O)c4-c4cc3ccc4O)[C@H](O)c3ccc(c(Cl)c3)Oc3cc2cc(c3O[C@@H]2O[C@H](CO)[C@@H](O)[C@H](O)[C@H]2O[C@H]2C[C@](C)(N)[C@H](O)[C@H](C)O2)Oc2ccc(cc2Cl)[C@H]1O [VANCOMYCIN] | > 128 | 8 (≈ 5.52 µM) | – | – | 2 (≈ 1.38 µM) | > 128 | > 128 | – | – | > 128 | 3.08 | – | – | – | 68.7 | 64 (≈ 44.2 µM) | inactive | Toxic | Toxic | survival at 7 mg/kg (Staphylococcus aureus [19]): 6.67%
CCCCCCCCCCNCCN[C@@]1(C)C[C@H](O[C@H]2[C@H](Oc3c4cc5cc3Oc3ccc(cc3Cl)[C@@H](O)[C@@H](NC(=O)[C@@H](CC(C)C)NC)C(=O)N[C@@H](CC(N)=O)C(=O)N[C@H]5C(=O)N[C@H]3C(=O)N[C@H](C(=O)N[C@H](C(=O)O)c5cc(O)c(CNCP(=O)(O)O)c(O)c5-c5cc3ccc5O)[C@H](O)c3ccc(c(Cl)c3)O4)O[C@H](CO)[C@@H](O)[C@@H]2O)O[C@@H](C)[C@H]1O [TELAVANCIN] | 4 (≈ 2.28 µM) | 1 (≈ 0.57 µM) | – | – | 0.25 (≈ 0.142 µM) | 8 (≈ 4.56 µM) | 4 (≈ 2.28 µM) | – | – | 0.12 (≈ 0.0684 µM) | – | – | – | – | 5.1 | 1 (≈ 0.57 µM) | Active | Toxic | Non-Toxic | Activity (Staphylococcus aureus [19]): Active
CN[C@H](CC(C)C)C(=O)N[C@H]1C(=O)N[C@@H](CC(N)=O)C(=O)N[C@H]2C(=O)N[C@H]3C(=O)N[C@H](C(=O)N[C@H](C(=O)O)c4cc(O)c(CNCCO[C@@H]5O[C@H](CO)[C@H](O)[C@H](O)[C@H]5O)c(O)c4-c4cc3ccc4O)[C@H](O)c3ccc(c(Cl)c3)Oc3cc2cc(c3O[C@@H]2O[C@H](CO)[C@@H](O)[C@H](O)[C@H]2O[C@H]2C[C@](C)(NCc3ccc(-c4ccc(Cl)cc4)cc3)[C@H](O)[C@H](C)O2)Oc2ccc(cc2Cl)[C@H]1O | 16 (≈ 8.49 µM) | 0.25 (≈ 0.133 µM) | – | – | 0.06 (≈ 0.0318 µM) | 2 (≈ 1.06 µM) | 4 (≈ 2.12 µM) | – | – | 4 (≈ 2.12 µM) | – | – | – | – | – | 0.12 (≈ 0.0637 µM) | – | Non-Toxic | Non-Toxic | –
